Test results: the RNAGym collection of RNA variant scans (doi:10.1038/s41586-018-0170-7)

B1: tRNA (parent)
chain: GUUCCGUUGGCGUAAUGGUAACGCGUCUCCCUCCUAAGGAGAAGACUGCGGGUUCGAGUCCCGUACGGAACG

Variants of: B1
Test: yeast fitness, log relative to wild type (ln ratio); higher = fitter; tRNA-Arg(CCU), competitive growth, 37 C, 1 M NaCl
Procedure, shortened: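 A combinatorial tRNA-Arg(CCU) variant library was carried on a HIS3 centromeric plasmid in BY4742 lacking the chromosomal gene, from two independent transformations. Pools grew 4 generations in SC-HIS at 30 °C, then ~6.5 generations (~26.5 h) in SC-HIS 1M NaCl at 37 °C, with three outputs per input. Variants were counted by 125 bp paired-end Illumina sequencing. Fitness is ln of each genotype's generations (OD-scaled log2 output/input frequency, inverse-variance weighted across replicates) over the wild-type's.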

Compared with G1A U2C A43C C46U A69G A70G, U2G G6A C27U C46U A70U is lower in “yeast fitness (ln)” value: -0.0565 for the first, -0.106 for the second.

First: G1A U2G G6A C27U A43C C46U C66U A70G C71U
Second: G1A U2C G6U C27U C46U A70G
The “yeast fitness (ln)” value of the first is lower: -0.286 for the first, -0.129 for the second.

First: U2G G6A C27U A43C C66U A70G C71U
Second: G6A A43C C46U C66U A69G A70G C71U
The “yeast fitness (ln)” value of the first is lower: -0.29 for the first, -0.24 for the second.

Compared with U2C G6A C27U A43C C66U A69G A70G C71U, U2C C27U A43C C66U A70G C71U is higher in “yeast fitness (ln)” value: -0.293 for the first, -0.207 for the second.

First: G1A U2G G6A C27U A43C A69G A70U
Second: U2G G6A C27U A69G C71U
The “yeast fitness (ln)” value of the first is lower: -0.379 for the first, -0.268 for the second.

Going from U2G G6A C27U A43C C66U A70G to U2C G6U C27U C66U A70U, the “yeast fitness (ln)” value rises from -0.223 to -0.194.

First: U2G G6U C66A
Second: U2G G6A C27U A43C C66A A70G C71U
The “yeast fitness (ln)” value of the first is higher: -0.0885 for the first, -0.23 for the second.

Compared with G1A C27U A43C A69G, G1A U2G G6A A43C C46U C66U C71U is lower in “yeast fitness (ln)” value: -0.138 for the first, -0.177 for the second.

First: G1A U2C G6A A43C A70U C71U
Second: G6A C46U C66U A69G
The “yeast fitness (ln)” value of the first is lower: -0.088 for the first, -0.0205 for the second.

Compared with G1A U2C C27U A43C C46U C66U C71U, C27U C66A A69G C71U is higher in “yeast fitness (ln)” value: -0.241 for the first, -0.184 for the second.

Going from U2C G6U C27U A43C C66U C71U to G6U A43C A69G A70G, the “yeast fitness (ln)” value falls from -0.338 to -0.371.

Going from G1A C46U C66U A69G C71U to G1A A43C C46U C66A A69G A70G C71U, the “yeast fitness (ln)” value rises from -0.763 to -0.191.

Going from U2G G6A A43C C46U C66A A70U C71U to G1A U2C C46U A69G A70U, the “yeast fitness (ln)” value rises from -0.227 to -0.016.

First: U2G G6U A43C C46U C66A A69G C71U
Second: G1A U2G C27U A43C A70U C71U
The “yeast fitness (ln)” value of the first is lower: -0.462 for the first, -0.167 for the second.

Compared with U2G G6A C27U A43C C66A A69G A70U C71U, A43C A69G C71U is higher in “yeast fitness (ln)” value: -0.548 for the first, -0.138 for the second.

Compared with U2C G6U C27U C46U C66U A69G C71U, G1A G6U C27U C46U C66A A69G A70U C71U is higher in “yeast fitness (ln)” value: -0.397 for the first, -0.37 for the second.

First: G1A U2G G6U C27U A70U
Second: G1A U2C G6A C66A A70G C71U
The “yeast fitness (ln)” value of the first is lower: -0.265 for the first, -0.127 for the second.

Going from G1A G6U A43C C66U A69G A70G C71U to G1A U2C C27U A43C C66U A70G C71U, the “yeast fitness (ln)” value rises from -0.371 to -0.197.

Going from A43C C66A to G1A U2G A43C C46U C66A A69G A70G C71U, the “yeast fitness (ln)” value falls from -0.0164 to -0.24.

First: U2G C27U C66U C71U
Second: G1A C27U A43C C66U C71U
The “yeast fitness (ln)” value of the first is higher: -0.194 for the first, -0.437 for the second.

Going from U2G G6A A70U C71U to G6A C27U A70G, the “yeast fitness (ln)” value falls from -0.107 to -0.148.

First: C27U C46U C66U A70G C71U
Second: G1A G6U C27U A43C C66U
The “yeast fitness (ln)” value of the first is higher: -0.126 for the first, -0.362 for the second.

First: G6U C27U A43C C66A A70G
Second: C27U C66A A70U
The “yeast fitness (ln)” value of the first is lower: -0.293 for the first, -0.0748 for the second.

Compared with G1A U2C G6U A70G C71U, G1A U2C G6A C27U A70G C71U is lower in “yeast fitness (ln)” value: -0.0526 for the first, -0.273 for the second.

Compared with U2G G6U C46U C66U A70G, G1A C27U A69G A70G C71U is lower in “yeast fitness (ln)” value: -0.137 for the first, -0.322 for the second.

First: C66A A70U
Second: C66A A70G
The “yeast fitness (ln)” value of the first is higher: -0.00405 for the first, -0.0114 for the second.

First: G1A U2C G6U C27U A43C C46U A70U C71U
Second: U2G A43C A69G A70G C71U
The “yeast fitness (ln)” value of the first is lower: -0.177 for the first, -0.168 for the second.

Going from U2C G6A A43C C46U C66U A70G to G1A U2G C27U A43C C46U A70G C71U, the “yeast fitness (ln)” value falls from -0.0107 to -0.223.

Compared with G6U A43C C46U C66U A69G A70U, G6A A69G A70U is higher in “yeast fitness (ln)” value: -0.347 for the first, -0.082 for the second.

First: G1A U2G G6U C27U A43C A70G C71U
Second: G1A U2C G6U C46U C66A
The “yeast fitness (ln)” value of the first is lower: -0.588 for the first, -0.141 for the second.

First: U2G C66U A69G A70G C71U
Second: G1A U2G G6U C27U A43C C66A A69G A70G C71U
The “yeast fitness (ln)” value of the first is higher: -0.204 for the first, -0.461 for the second.

Going from G1A U2C G6U C46U A70U C71U to G6A C66A A70G, the “yeast fitness (ln)” value falls from -0.033 to -0.0871.

First: G1A U2G G6U A43C C46U A70U C71U
Second: U2C C27U A43C C46U C66U A69G C71U
The “yeast fitness (ln)” value of the first is higher: -0.226 for the first, -0.281 for the second.

First: G1A U2G G6A C27U A43C A70U
Second: G1A G6A A43C C46U C66U C71U
The “yeast fitness (ln)” value of the first is lower: -0.26 for the first, -0.0152 for the second.

Going from G6A C27U A43C C46U C66A A69G A70U C71U to G1A G6A C27U C66U C71U, the “yeast fitness (ln)” value rises from -0.471 to -0.0761.

Compared with U2G G6U C27U A43C C66A A70G C71U, G1A U2G C66U A69G A70U is higher in “yeast fitness (ln)” value: -0.253 for the first, -0.197 for the second.

First: G1A U2G G6U C27U A43C A69G C71U
Second: G6A C27U A43C C46U C66U A70U C71U
The “yeast fitness (ln)” value of the first is lower: -0.479 for the first, -0.435 for the second.

First: U2G G6A A43C C46U C66U
Second: U2G G6A C46U C71U
The “yeast fitness (ln)” value of the first is higher: -0.147 for the first, -0.149 for the second.

First: U2G A43C C46U C66A A70U C71U
Second: G6A C66U
The “yeast fitness (ln)” value of the first is lower: -0.193 for the first, -0.0046 for the second.

Going from G6A C27U A43C C46U A70U to G1A U2G G6U C27U C66A A69G A70G C71U, the “yeast fitness (ln)” value falls from -0.139 to -0.408.

First: G1A A69G C71U
Second: G1A U2G G6A A43C A69G C71U
The “yeast fitness (ln)” value of the first is higher: -0.0087 for the first, -0.506 for the second.

In the case of G6U C66U, the “yeast fitness (ln)” value is reported as -0.0366.
